Two compounds from ChEMBL document CHEMBL1155904, “Synthesis and evaluation of heteroaryl-ketone derivatives as a novel class of VEGFR-2 inhibitors” (Bioorg Med Chem Lett, 2008) can be followed below.

Type in all cases: ADME, organism-based
Holding throughout (conditions): read-out: Drug uptake

Series [1] can be described thus: Plasma concentration in mouse at 30 mg/kg, po after 1 hr. On the set-up: dose 30 mg/kg, route oral.
A short description of series [2]: Plasma concentration in mouse at 30 mg/kg, ip after 1 hr. Also noted: dose 30 mg/kg, route intraperitoneal. The method in brief: (§1)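 Mice dosed intraperitoneally at 30 mg/kg in a vehicle of 5% ethanol, 5% Tween-80, 5% PEG400 and 85% PBS. Plasma drug concentration measured at set times after injection.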
Series [3] in a line: Plasma concentration in mouse at 30 mg/kg, ip after 4 hrs. On the set-up: dose 30 mg/kg, route intraperitoneal. The method in brief: as §1

`O=C(c1ccccc1NCc1ccc2ncccc2c1)c1n[nH]c2ccccc12`: the concentration at 1 h in series [1] turned out to be 1800 nM; in series [2] it was 2400 nM.

Turning to `Cc1ccc2c(c1)c(C(=O)c1ccccc1NCc1ccc3ncccc3c1)cn2C`, the concentration at 4 h in series [3] was found to be 1100 nM. Further, the concentration at 1 h in series [1] is 1800 nM; in series [2], 2900 nM.
